Bioassay records from PubChem BioAssay.
NR2E3 ag-1: NR2E3 agonists in two-hybrid cells, primary screen, cell-based, luminescence, CHO-S, Gal4-NCOR/VP16-NR2E3; inhibition of corepressor binding, % at 3.98 µM; Photoreceptor-specific nuclear receptor (Homo sapiens), Q9Y5X4; luciferase; 360,000 compounds, 0.35% hits; AID 602229, 2012;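 active = inhibition above the mean of all tested compounds plus 3 SD, cut at about 70% in these data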;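 note: higher means lower luciferase signal from less NR2E3 corepressor binding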
Rev-erbA mod: modulators of Rev-erb alpha DNA binding, primary screen, biochemical, FITC-DNA, fluorescence polarization, uHTS | Nuclear receptor subfamily 1 group D member 1 (Homo sapiens), P20393 | Rev-erbα–FITC-DNA binding, 90 min | activity, % at 10 µM | 370,000 compounds, 0.79% hits;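 active = activity above about 14%, limit read from the data; passing the limit was not always enough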
PG9 Ab binder: binders of HIV-1 gp120 antibody PG9, primary screen, biochemical, TR-FRET | HIV-1 gp120 / PG9 antibody interaction | TR-FRET gp120-PG9 antibody binding | inhibition, % at 6.7 µM | 360,000 compounds, 0.43% hits; in the data active = inhibition above about 8.5%
NR2E3 ag-2: inhibitors of NR2E3-RetCOR corepressor binding, primary screen, NR2E3 agonist project, biochemical, TR-FRET, GST-NR2E3, biotin-RetCOR; Photoreceptor-specific nuclear receptor (Homo sapiens), Q9Y5X4; 1536-well; inhibition of corepressor binding, % at 4.78 µM; 320,000 compounds, 0.12% hits; AID 2300, 2010;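 active = percent inhibition above the cutoff of mean plus 3 SD of all tested compounds, set per screening campaign, cut at about 20% in these data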
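Assay system: NR2E3–RetCOR corepressor complex. Quantity: 1.35 nM GST-NR2E3. Buffer or medium: pH 7.5 Tris-based buffer. Reagent: biotinylated RetCOR corepressor at 7 nM final. Schedule: 5 h at 4 °C. Detection: TR-FRET, emission read at 617 and 671 nm. Replicates: one well per compound, singlicate testing.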
Neddylation inh: inhibitors of cullin neddylation, primary screen, biochemical, TR-FRET, uHTS, NAE and Ubc12. calls only at 25 µM. 360,000 compounds, 0.58% hits; in the data active = inhibition above about 36%
Target sequence (P61081 whole entry, looked up): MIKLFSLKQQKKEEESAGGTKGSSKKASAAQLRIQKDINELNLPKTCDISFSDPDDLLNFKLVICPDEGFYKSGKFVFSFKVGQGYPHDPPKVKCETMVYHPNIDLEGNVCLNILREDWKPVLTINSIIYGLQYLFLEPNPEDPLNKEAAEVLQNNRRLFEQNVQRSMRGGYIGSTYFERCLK
Target sequence (Q13564 whole entry, looked up): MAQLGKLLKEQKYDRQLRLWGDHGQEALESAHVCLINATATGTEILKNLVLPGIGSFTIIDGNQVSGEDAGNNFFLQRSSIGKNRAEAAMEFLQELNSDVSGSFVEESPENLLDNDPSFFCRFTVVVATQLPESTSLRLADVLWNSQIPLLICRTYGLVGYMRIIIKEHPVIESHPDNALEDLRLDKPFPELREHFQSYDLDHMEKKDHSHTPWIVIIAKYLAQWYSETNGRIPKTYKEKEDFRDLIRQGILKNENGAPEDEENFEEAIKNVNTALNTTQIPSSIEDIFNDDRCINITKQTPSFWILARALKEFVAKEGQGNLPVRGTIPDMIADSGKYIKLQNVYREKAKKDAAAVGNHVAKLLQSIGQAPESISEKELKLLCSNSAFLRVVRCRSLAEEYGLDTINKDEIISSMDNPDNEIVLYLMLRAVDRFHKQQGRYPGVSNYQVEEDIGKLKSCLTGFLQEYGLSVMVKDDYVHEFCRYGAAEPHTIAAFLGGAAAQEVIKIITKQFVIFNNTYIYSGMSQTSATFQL
PG9 bind confirm: binders of anti-gp120 antibody PG9, confirmation, biochemical, TR-FRET. inhibition, % at 6.7 µM. shares compounds with PG9 Ab binder. 1,500 compounds, 90% hits. TR-FRET PG9 antibody binding; in the data active = inhibition above about 9%
PGV04 Ab binding: binders of control antibody PGV04, counter-screen for PG9 antibody binder project, biochemical, TR-FRET, distinct HIV envelope site; shares compounds with PG9 Ab binder; 1,500 compounds, 95% hits; TR-FRET PGV04 antibody-gp120 binding; inhibition, % at 6.7 µM; in the data active = inhibition above about 9.5%
Of the large screens only hits and unclear results are named; the others gave an inactive call (follow-up assays come after a bar, where shown). In the library only some 2% were active in any assay of this set; here they are far more common.

Cc1ccc(S(=O)(=O)c2nc(S(=O)(=O)c3ccccc3)sc2N2CCN(C)CC2)cc1	none
CCCC1CCC2(CCC(=O)N2CCSc2ccccc2)CC1 (centres undefined)	none (no result: NR2E3 ag-1, PG9 Ab binder, NR2E3 ag-2, Neddylation inh)
CCCn1c(N)c(C(=O)CSc2nc(C)cs2)c(=O)[nH]c1=O	none
C[C@@H]1CCC[C@]2(O[C@H](CCO)C[C@H](O)[C@H]2O)O1	PG9 Ab binder 13 | PG9 bind confirm inactive | PGV04 Ab binding inactive
COc1cccc(C2C(C(=O)c3cc4ccccc4o3)=C(O)C(=O)N2CCN(C)C)c1OC (centres undefined)	PG9 Ab binder 30 | PG9 bind confirm 33 | PGV04 Ab binding 54
CCOC(=O)c1ccc(Nc2ncnc3ccc(C)cc23)cc1	PG9 Ab binder 8.9 (not shown: Neddylation inh) | PG9 bind confirm 14 | PGV04 Ab binding 22
O=C(O)Cn1c2c(c3ccccc31)CSc1ccc(Cl)cc1-2	PG9 Ab binder 17 | PG9 bind confirm 10 | PGV04 Ab binding 14
COC(=O)[C@]12C[C@H](CC(=O)NCc3ccccc3)C(=O)N(CCc3ccc(OC)c(OC)c3)C1=C[C@H](C1CCCC1)O[C@@H]2C	none (no result: NR2E3 ag-1, PG9 Ab binder, NR2E3 ag-2, Neddylation inh)
CC(C)c1[nH]nc2c1C(c1ccc(Br)cc1)NC2=O (centres undefined)	none (no result: NR2E3 ag-1, NR2E3 ag-2, Neddylation inh)
COC(=O)c1c(NC(=S)Nc2ccc(C(=O)N3CCOCC3)cc2)sc2c1CCC2	PG9 Ab binder 10 | PG9 bind confirm inactive | PGV04 Ab binding inactive
CCn1c(=S)[nH]c2scc(-c3cccs3)c2c1=O	PG9 Ab binder 11 (no result: NR2E3 ag-2) | PG9 bind confirm inactive | PGV04 Ab binding 11
CC(=O)c1ccc(OCCCC(=O)Nc2nnc(C3CC3)s2)cc1	PG9 Ab binder 8.7 (no result: NR2E3 ag-2) | PG9 bind confirm 18 | PGV04 Ab binding 25
Cc1ccc(OCCCn2ccnc2)c(Br)c1	none
O=C(CSc1nnc(-c2c[nH]c3ccccc23)o1)c1ccc(-c2ccccc2)cc1	PG9 Ab binder 18 | PG9 bind confirm 22 | PGV04 Ab binding 43
COc1ccc(OC)c(NC(=O)CSc2nncc3ccccc23)c1	PG9 Ab binder 13 | PG9 bind confirm inactive | PGV04 Ab binding 10
O=C(NCc1cccnc1)c1ccc(Cn2c(=S)[nH]c3ccc(Br)cc3c2=O)cc1	PG9 Ab binder 10 | PG9 bind confirm 13 | PGV04 Ab binding 13
CSc1ncccc1C(=O)OCc1ccc(C#N)cc1	PG9 Ab binder 9.8 | PG9 bind confirm 15 | PGV04 Ab binding 20
COc1ccc(C2/C(=C(\O)c3ccc4c(c3)OCCO4)C(=O)C(=O)N2Cc2cccnc2)cc1OC (centres undefined)	none
COc1ccc(C(=O)Nc2cccc(OC)c2)cc1	none
CCOc1cccc(NC(=O)CSc2nc(C)c3c(c2C#N)CCCC3)c1	PG9 Ab binder 12 | PG9 bind confirm 16 | PGV04 Ab binding 29
CCOCC(=O)Nc1nc2ccc(S(C)(=O)=O)cc2s1	none
Cc1ccc2ncnc(Nc3cccc(C(=O)O)c3)c2c1	none
COc1ccc(C(=O)COC(=O)c2ccc(N(C)C)cc2)cc1	PG9 Ab binder 15 | PG9 bind confirm 23 | PGV04 Ab binding 26
COC(=O)CSc1nnc(-c2cc(-c3ccccc3)n[nH]2)n1N	none (no result: NR2E3 ag-1, PG9 Ab binder, NR2E3 ag-2, Neddylation inh)
Cc1ccc2c(Cl)c(C(=O)Nc3ccc4c(c3)OCO4)sc2c1	PG9 Ab binder 14 (not shown: Neddylation inh) | PG9 bind confirm 26 | PGV04 Ab binding 53
CCOC(=O)c1sc(=S)n(-c2ccc(OC)cc2)c1C	none
O=C(Nc1nc2c(Br)cc(Br)cc2c(=O)s1)c1ccco1	PG9 Ab binder 30 | PG9 bind confirm 58 | PGV04 Ab binding 63
O=C1C(=O)N(Cc2cccnc2)C(c2ccc(Br)cc2)/C1=C(\O)c1ccc2c(c1)OCCO2 (centres undefined)	PG9 Ab binder 21 | PG9 bind confirm 31 | PGV04 Ab binding 37
N#Cc1c(SC(C(=O)O)c2ccccc2)nc2c(c1-c1cccs1)CCCC2 (centres undefined)	PG9 Ab binder 20 | PG9 bind confirm 32 | PGV04 Ab binding 44
COc1ccc(C(=O)NCCNc2nc3ccc(C)cc3cc2C#N)cc1	PG9 Ab binder 45 (not shown: Neddylation inh) | PG9 bind confirm 12 | PGV04 Ab binding 36
CCOc1ccc(NC(=O)Nc2nc3ccc(S(C)(=O)=O)cc3s2)cc1	PG9 Ab binder 14 (no result: NR2E3 ag-2) | PG9 bind confirm 19 | PGV04 Ab binding 22
Nc1[nH]c(C(=O)c2ccccc2)c(-c2cccc3ccccc23)c1C(=O)c1ccc(Br)cc1	none (no result: NR2E3 ag-1, NR2E3 ag-2, Neddylation inh)
CCOc1ccc2nc(NCCNC(=O)Nc3cccc(C)c3)c(C#N)cc2c1	PG9 Ab binder 9.8 (not shown: Neddylation inh) | PG9 bind confirm 15 | PGV04 Ab binding 32
CCc1nc(Nc2ccccc2OC)c2oc3ccccc3c2n1	none
Cc1ccccc1NC(=O)CCC(=O)OCC(=O)c1ccc(-c2ccccc2)cc1	PG9 Ab binder 13 | PG9 bind confirm 13 | PGV04 Ab binding 24
Cc1cc(Cl)ccc1OC(C)c1nnc(N)s1 (centres undefined)	PG9 Ab binder 10 | PG9 bind confirm inactive | PGV04 Ab binding inactive
CSc1ncccc1C(=O)OCC(=O)Nc1ccc(Cl)cn1	PG9 Ab binder 17 (no result: NR2E3 ag-2) | PG9 bind confirm 9.9 | PGV04 Ab binding 15
O=C(NC1CCCCN(Cc2cccc(C(F)(F)F)c2)C1=O)C1C2CC3CC(C2)CC1C3 (centres undefined)	none (no result: NR2E3 ag-1, PG9 Ab binder, NR2E3 ag-2, Neddylation inh)
O=C(N/N=C/c1ccccc1Br)c1ccc(CSc2cccc3cccnc23)cc1	none
COCC(=O)N[C@H]1C[C@@H]2O[C@@H](CO)CC[C@@H]2O[C@@H]1CCc1ccc(-c2ccccc2)cc1	none (no result: NR2E3 ag-1, PG9 Ab binder, NR2E3 ag-2, Neddylation inh)
CSc1ncccc1C(=O)OCC(=O)c1ccc(C)s1	PG9 Ab binder 16 (no result: NR2E3 ag-2) | PG9 bind confirm 16 | PGV04 Ab binding 38
